Published values collected from several papers.
Each line is one published result; the experiments were not run side by side.
Target: Cyclin-dependent kinase 17 (CDK17, Homo sapiens, UniProt Q00537)

SMILES | assay | conditions | remaining binding
O=C(NCCCN1CCOCC1)c1ccc(Nc2nccc(-c3cc4ccccc4s3)n2)cc1 | binding, competition with immobilised ligand | 1 µM | 63%
CN(c1nccc(-c2cnn3ncccc23)n1)C1CC1 | binding | 1 µM | 100%
Cc1c(NC(=O)c2cc(C(N)=O)nc3cc(F)ccc23)c(C(F)(F)F)nn1Cc1ccc(C(C)(C)C)cc1 | cell-free assay, competition with immobilised ligand | 1 µM | 100%
C[C@@H](c1ccc(-n2cnc3c(N)ncnc32)cc1)N1CCc2nn(C)c(Cc3ccccc3)c2C1=O | binding, competition with immobilised ligand | 0.1 µM | 91%
O=C(NCCCN1CCOCC1)c1ccc(Nc2ncc(Cl)c(-c3ccc(Cl)s3)n2)cc1 | binding, competition with immobilised ligand | 1 µM | 31%
c1cncc(-c2cccc(Nc3nccc(NC4CCCCC4)n3)c2)c1 | binding, competition with immobilised ligand | 10 µM | 72%
CC(=O)N1CCC(c2ccc(C(=O)NC(=N)N)cc2C(F)(F)F)CC1 | cell-free assay, competition with immobilised ligand | 1 µM | 100%
F[C@@H]1CCN(c2nccc(-c3cnn4ncccc34)n2)C1 | binding | 1 µM | 100%
CCN1CCN(Cc2ccc(C(=O)Nc3ccc(C)c(Oc4ccc5c(c4)CC(=O)N5)c3)cc2C(F)(F)F)CC1 | binding, competition with immobilised ligand | 1 µM | 100%
C[C@H]1CCN(c2nccc(-c3cnn4ncccc34)n2)C1 | binding | 1 µM | 0%
O=C(NCC1CCOCC1)c1n[nH]cc1NC(=O)c1c(F)cccc1F | binding, competition with immobilised ligand | 1 µM | 66%
CN(C)C(=O)Cn1cc(-c2nc(C3(c4ccc(-c5cnc(N)nc5)cc4)CC3)no2)cn1 | cell-free assay, competition with immobilised ligand | 1 µM | 100%
CN(C)c1ncc(F)c(-c2cnn3ncccc23)n1 | binding | 1 µM | 97%
COc1cnc(Nc2cccc(S(N)(=O)=O)c2)nc1N1CCN(c2ccccc2)C(=O)C1 | binding, competition with immobilised ligand | 1 µM | 100%
C[C@@]1(Cc2ccc(C#N)cc2)C(=O)N(c2cc(Cl)cc(Cl)c2)c2ncc(C(=O)NC3(c4nc(C5CCC5)no4)CC3)n21 | cell-free assay, competition with immobilised ligand | 1 µM | 100%
CN(C)c1nccc(-c2cnc3ncccn23)n1 | binding | 1 µM | 84%
O=c1nc(-c2ccccn2)sc2ccccc12 | binding, competition with immobilised ligand | 1 µM | 100%
O=C(c1ccc(Nc2nccc(-c3cc4ccccc4s3)n2)cc1)N1CCC(N2CCCC2)CC1 | binding, competition with immobilised ligand | 1 µM | 64%
Cc1noc([C@H]2C[C@@H](c3ccc(C(F)(F)F)cc3)CN(C(=O)N3CCS(=O)(=O)C3)C2)n1 | cell-free assay, competition with immobilised ligand | 1 µM | 100%
N[C@@H]1CCN(c2nccc(-c3cnn4ncccc34)n2)C1 | binding | 1 µM | 100%
